Test [1] addresses T1, 17-beta-hydroxysteroid dehydrogenase type 1 (Homo sapiens, UniProt P14061).
T1 sequence (P14061 whole entry): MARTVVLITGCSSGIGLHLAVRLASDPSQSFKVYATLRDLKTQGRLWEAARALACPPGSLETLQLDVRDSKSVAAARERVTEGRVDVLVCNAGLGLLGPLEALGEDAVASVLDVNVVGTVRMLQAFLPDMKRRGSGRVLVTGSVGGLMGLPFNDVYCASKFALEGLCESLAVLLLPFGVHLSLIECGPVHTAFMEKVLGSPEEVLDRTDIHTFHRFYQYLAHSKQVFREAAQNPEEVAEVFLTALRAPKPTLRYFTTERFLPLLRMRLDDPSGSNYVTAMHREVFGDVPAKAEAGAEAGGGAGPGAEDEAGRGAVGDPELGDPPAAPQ
The test can be described thus: Inhibition of human placental 17beta-HSD1 cytosolic fraction using tritiated estrone as substrate assessed as formation of estradiol by HPLC analysis. In a few lines:
(§1)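 Cytosolic fraction from placenta served as the enzyme source, incubated with tritiated E1 (500 nM final), NADH cofactor and test compound. E1 and E2 were separated by HPLC and the labeled species quantified. Mean of three determinations.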

In test [2] the target is T2, 17-beta-hydroxysteroid dehydrogenase type 1 (Homo sapiens) (UniProt P14061).
T2 sequence (whole entry): T1 sequence (P14061 whole entry)
Put plainly: Inhibition of human placental 17beta-HSD1 cytosolic fraction using tritiated estrone as substrate assessed as formation of estradiol at 1 uM by HPLC analysis relative to control. In a few lines:
as §1

Test [3] deals with T3, Estradiol 17-beta-dehydrogenase 2 (Mus musculus) (UniProt P51658).
T3 sequence (whole entry): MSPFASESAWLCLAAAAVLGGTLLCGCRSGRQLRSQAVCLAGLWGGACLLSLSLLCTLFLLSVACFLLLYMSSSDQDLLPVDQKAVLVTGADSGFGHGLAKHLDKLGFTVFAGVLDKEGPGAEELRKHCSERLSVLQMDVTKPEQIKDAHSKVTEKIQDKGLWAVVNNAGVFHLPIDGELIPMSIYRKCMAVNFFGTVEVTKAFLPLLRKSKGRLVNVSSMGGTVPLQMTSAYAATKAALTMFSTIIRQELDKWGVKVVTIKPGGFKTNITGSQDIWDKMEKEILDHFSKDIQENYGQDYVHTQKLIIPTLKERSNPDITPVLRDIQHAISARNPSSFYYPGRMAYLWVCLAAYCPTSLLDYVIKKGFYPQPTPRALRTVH
Put plainly: Inhibition of mouse liver 17beta-HSD2 microsomal fraction using tritiated estradiol as substrate assessed as formation of estrone at 1 uM by HPLC analysis relative to control. In a few lines:
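Mouse liver microsomes were used, following the same procedure as the human type 2 assay: tritiated E2 at 500 nM with NAD⁺, and E1 formation quantified after HPLC separation.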

For another test, the species on record is Homo sapiens. Put plainly: Selectivity factor, ratio of IC50 for human placental 17beta-HSD1 cytosolic fraction to IC50 for placental 17beta-HSD2 microsomal fraction. The method, boiled down: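 Selectivity factor calculated as IC50(h17β-HSD1)/IC50(h17β-HSD2), both IC50 values taken from the placental cytosolic and microsomal radiolabel HPLC assays.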

Test [4] concerns the target T4, 17-beta-hydroxysteroid dehydrogenase type 2 (Homo sapiens) (UniProt P37059).
T4 sequence (whole entry): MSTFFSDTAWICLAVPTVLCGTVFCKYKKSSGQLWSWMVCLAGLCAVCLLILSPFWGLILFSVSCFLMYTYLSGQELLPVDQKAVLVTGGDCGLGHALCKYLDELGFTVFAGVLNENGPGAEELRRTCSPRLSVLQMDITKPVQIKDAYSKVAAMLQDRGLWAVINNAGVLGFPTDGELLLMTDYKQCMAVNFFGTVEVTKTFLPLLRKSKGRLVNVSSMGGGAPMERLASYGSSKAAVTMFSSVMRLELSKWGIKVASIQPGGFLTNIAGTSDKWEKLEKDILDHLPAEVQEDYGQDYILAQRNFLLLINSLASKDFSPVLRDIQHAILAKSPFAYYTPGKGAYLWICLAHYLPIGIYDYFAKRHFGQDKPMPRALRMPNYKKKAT
Put plainly: Inhibition of human placental 17beta-HSD2 microsomal fraction using tritiated estradiol as substrate assessed as formation of estrone at 1 uM by HPLC analysis relative to control. The method, boiled down:
(§2)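 Placental microsomes were incubated with tritiated E2 (500 nM final) plus NAD⁺ cofactor and test compound. Labeled E2 and E1 were separated by HPLC and quantified. Mean of three determinations, standard deviation below 20%.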

For test [5], the target named is T5, 17-beta-hydroxysteroid dehydrogenase type 2 (Homo sapiens, UniProt P37059).
T5 sequence (P37059 whole entry): T4 sequence (whole entry)
The test can be described thus: Inhibition of human placental 17beta-HSD2 microsomal fraction using tritiated estradiol as substrate assessed as formation of estrone by HPLC analysis. In a few lines: as §2

Test [6] concerns the target T6, Estrogen receptor (Homo sapiens) (UniProt P03372).
T6 sequence (whole entry): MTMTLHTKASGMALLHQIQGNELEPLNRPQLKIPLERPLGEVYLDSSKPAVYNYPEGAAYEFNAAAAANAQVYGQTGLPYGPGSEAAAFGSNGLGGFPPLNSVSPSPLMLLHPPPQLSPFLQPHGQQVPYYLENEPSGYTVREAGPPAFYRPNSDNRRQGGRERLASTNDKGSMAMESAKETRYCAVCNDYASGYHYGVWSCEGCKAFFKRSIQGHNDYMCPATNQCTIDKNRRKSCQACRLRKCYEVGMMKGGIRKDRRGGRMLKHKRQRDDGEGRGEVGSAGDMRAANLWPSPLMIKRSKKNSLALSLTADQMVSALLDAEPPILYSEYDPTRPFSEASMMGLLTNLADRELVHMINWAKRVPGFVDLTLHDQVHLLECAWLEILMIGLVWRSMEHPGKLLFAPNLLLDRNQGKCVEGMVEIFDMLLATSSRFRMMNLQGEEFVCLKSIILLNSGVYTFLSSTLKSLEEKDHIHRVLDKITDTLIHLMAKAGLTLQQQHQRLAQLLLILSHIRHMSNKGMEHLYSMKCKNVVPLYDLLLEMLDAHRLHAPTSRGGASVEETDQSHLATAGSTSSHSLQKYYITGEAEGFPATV
Put plainly: Displacement of [3H]-estradiol from recombinant human estrogen receptor-alpha by liquid scintillation counting analysis relative to estradiol. In a few lines:
(§3)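 Competitive binding with [³H]-E2; compounds in DMSO at 5% final. Non-specific binding was set with unlabeled E2 at 100-fold the tracer: 300 nM for ERα, 1000 nM for ERβ. Bound complexes were captured on hydroxyapatite and counted by liquid scintillation. Concentrations displacing 50% were read from sigmoidal curves, with E2 run in each experiment. RBA[%] = IC50(E2)/IC50(compound) × 100.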

Test [7] deals with Estrogen receptor beta (Homo sapiens) (UniProt Q92731). The test can be described thus: Displacement of [3H]-estradiol from recombinant human estrogen receptor-beta by liquid scintillation counting analysis relative to estradiol. In a few lines: as §3
Background: Displacement assays read how much labelled ligand stays bound in the presence of the test substance.

The structures appear in SMILES notation. Activity calls are given as the source filed them. The calls are words filed in the database; no cut-off is given here. A value given as a limit tells only on which side of the number the result lay.

Consider ten compounds from ChEMBL document CHEMBL3286341, “Novel, potent and selective 17β-hydroxysteroid dehydrogenase type 2 inhibitors as potential therapeutics for osteoporosis with dual human and mouse activities” (Eur J Med Chem, 2014).

What is called IC50 is the concentration at which inhibition is half-maximal. In general, inhibition refers to the percentage by which the read-out fell short of the control.

Chain of Estrogen receptor beta (Homo sapiens) (Q92731 whole entry): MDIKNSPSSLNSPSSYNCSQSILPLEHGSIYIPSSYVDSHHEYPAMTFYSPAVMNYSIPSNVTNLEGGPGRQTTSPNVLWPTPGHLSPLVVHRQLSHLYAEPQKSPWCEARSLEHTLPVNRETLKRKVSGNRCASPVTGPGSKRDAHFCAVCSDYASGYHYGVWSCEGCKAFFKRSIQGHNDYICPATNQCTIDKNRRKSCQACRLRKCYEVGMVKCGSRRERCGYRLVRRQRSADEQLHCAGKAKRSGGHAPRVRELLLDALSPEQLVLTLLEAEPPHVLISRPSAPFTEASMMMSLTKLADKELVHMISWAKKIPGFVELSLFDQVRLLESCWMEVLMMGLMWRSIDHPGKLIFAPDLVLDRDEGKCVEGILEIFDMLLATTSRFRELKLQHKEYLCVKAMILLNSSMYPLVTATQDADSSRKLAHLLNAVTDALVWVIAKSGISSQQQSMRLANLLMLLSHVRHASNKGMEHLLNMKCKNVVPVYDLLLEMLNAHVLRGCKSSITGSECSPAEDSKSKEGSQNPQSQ

Turning to `COc1cccc(CN(C)C(=O)c2ccc(-c3cccc(OC)c3)s2)c1`, the IC50 in test [1] was over 10000 nM. In addition, the inhibition entry in test [2] was “inactive”. For the same compound, in test [3], the inhibition worked out at 26%. Further, the Ratio IC50 in the test listed under Homo sapiens is over 250.

With `COc1cccc(CC(=O)c2ccc(-c3cccc(OC)c3)s2)c1`, the inhibition entry in test [2] was “inactive”. Also, the values for the inhibition in test [3] and in test [4] were 12% and 17%, respectively.

Take `CN(Cc1cccc(O)c1)C(=O)c1ccc(-c2cccc(O)c2)s1`: the inhibition in test [3] was 16%. The Ratio IC50 in the test listed under Homo sapiens came to 14.

Take `COc1cccc(-c2ccc(C(=O)N(C)Cc3cccc(O)c3)s2)c1F`: the inhibition entry in test [2] was “inactive”. Also, in the test filed under Homo sapiens, the Ratio IC50 came out at 73.

In the case of `CN(C(=O)c1cc(-c2cccc(O)c2)sc1-c1cccc(O)c1)c1cccc(O)c1`, the IC50 is 2490 nM in test [1] and 362 nM in test [5]. For the same compound, the results for the inhibition in test [2], in test [3] and in test [4] were 29%, 42% and 74%, respectively. Besides, the Ratio IC50 in the test listed under Homo sapiens turned out to be 7.

As for `CC(C)(C(=O)c1ccc(-c2cccc(O)c2)s1)c1cccc(O)c1`, the IC50 was 336 nM in test [1] and 357 nM in test [5]. In addition, the inhibition in test [2] was determined as 54%; in test [3], 42%; in test [4], 73%. Besides, the Ratio IC50 in the test filed under Homo sapiens worked out at 1.

As for `O=C(Cc1cccc(O)c1)c1ccc(-c2cccc(O)c2)s1`, the inhibition was determined as 43% in test [2] and 37% in test [4]. In addition, the inhibition result in test [3] is “inactive”.

Take `Oc1cccc(-c2cc(-c3cccc(O)c3)c(-c3cccc(O)c3)s2)c1`: the RBA in test [6] and in test [7] was under 0.1% in each case. Also, in test [3], the inhibition result is “inactive”. Also, in the test filed under Homo sapiens, the Ratio IC50 was 2.

`COc1cccc(-c2csc(C(=O)N(C)c3cccc(OC)c3)c2)c1`: the RBA in test [6] and in test [7] was under 0.1% throughout.

Turning to `Cc1cc(-c2cccc(O)c2)sc1-c1cccc(O)c1`, the inhibition entry in test [3] was “inactive”. Besides, the Ratio IC50 in the test filed under Homo sapiens is 2.
